In ChEMBL document CHEMBL1150625, “New terpenoid constituents from Eunicea pinta” (J Nat Prod, 2002):
≈ marks a conversion by molar mass, not a printed value. Calls of active or inactive are those of the source. The rule behind the calls is not given here.

Assays:
A498 = experiment: Cytotoxicity against human A498 cells; assay type: functional, cell-based
Method in brief: (§1)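 Tested in vitro in the NCI 60 human tumour cell-line panel, with the screen run at the National Cancer Institute. Growth inhibition was read for each line and reported as IC50 in µg/mL.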

[1] = test system: Mycobacterium tuberculosis; experiment: Antitubercular activity against Mycobacterium tuberculosis H37Rv assessed as inhibition of microbial growth at 6.25 ug/mL; assay type: functional
CAKI-1 = experiment: Cytotoxicity against human Caki1 cells; assay type: functional, cell-based; method in brief: as §1
ACHN = experiment: Cytotoxicity against human ACHN cells; assay type: functional, cell-based; method in brief: as §1
SR = experiment: Cytotoxicity against human SR cells; assay type: functional, cell-based; method in brief: as §1
MOLT-4 = experiment: Cytotoxicity against human MOLT4 cells; assay type: functional, cell-based; method in brief: as §1
TK-10 = experiment: Cytotoxicity against human TK10 cells; assay type: functional, cell-based; method in brief: as §1
NCI-H322M = experiment: Cytotoxicity against human NCI-H322M cells; assay type: functional, cell-based; method in brief: as §1

For `C=C[C@H]1CC[C@H]2[C@@H]3CC=C4C[C@@H](O[C@@H]5OC[C@@H](O)[C@H](O)[C@H]5O)CC[C@]4(C)[C@H]3CC[C@]12C`, the IC50 (A498) was 4.2 µg/mL (≈ 9.71 µM), the inhibition at 6.25 µg/mL [1] was 52% and the IC50 (CAKI-1) was 6.6 µg/mL (≈ 15.3 µM). For the same compound, the IC50 (ACHN) was 2.8 µg/mL (≈ 6.47 µM).
For `C=C1C(=O)OC2C(=O)[C@H](C)CCC/C(C)=C/CC[C@@]3(C)O[C@@H]3C[C@@H]12` (stereo not given in full), the inhibition [1] was “inactive”.
In the case of `C=C1C(=O)O[C@H]2C(=O)[C@H](C)CCC[C@](C)(OO)/C=C/C[C@@]3(C)O[C@@H]3C[C@@H]12` [UPROLIDE H], the IC50 (SR) was 0.07 µg/mL (≈ 0.192 µM), the inhibition [1] was “inactive” and the IC50 (MOLT-4) was 0.01 µg/mL (≈ 0.0274 µM).
In the case of `C=C1C(=O)O[C@H]2C(=O)[C@H](C)CCC/C(C)=C/CC[C@@]3(C)O[C@@H]3C[C@@H]12`, the IC50 (TK-10) was 0.13 µg/mL (≈ 0.391 µM) and the IC50 (NCI-H322M) was 0.9 µg/mL (≈ 2.71 µM).
